Screening data as filed in PubChem.
This is a sample that favours compounds with a hit; in the whole collection about 2.2% have one here.
VIM-2 inh: inhibitors of Pseudomonas aeruginosa VIM-2 metallo-beta-lactamase | inhibition, % at 5.6 µM | purified VIM-2, nitrocefin hydrolysis, epi-absorbance fluorescence | 290,000 tested, 0.89% active;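 active means inhibition above the mean of all tested compounds plus 3 SD, cutoff set per screening run, cut at about 7.5% in these data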;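 further: red hydrolysis product quenches plate fluorescence so inhibitors raise well fluorescence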
MLLE-PAM2 inh: inhibitors of microRNA-mediated deadenylation, human PABP1 MLLE binding. GST-MLLE / FITC-PAM2 fluorescence polarization. inhibition, % at 20 µM. AID 588489. 360,000 tested, 0.36% active. P11940; in the data active means inhibition above about 35%, passing the limit was not always enough
Target sequence (P11940 whole entry, looked up): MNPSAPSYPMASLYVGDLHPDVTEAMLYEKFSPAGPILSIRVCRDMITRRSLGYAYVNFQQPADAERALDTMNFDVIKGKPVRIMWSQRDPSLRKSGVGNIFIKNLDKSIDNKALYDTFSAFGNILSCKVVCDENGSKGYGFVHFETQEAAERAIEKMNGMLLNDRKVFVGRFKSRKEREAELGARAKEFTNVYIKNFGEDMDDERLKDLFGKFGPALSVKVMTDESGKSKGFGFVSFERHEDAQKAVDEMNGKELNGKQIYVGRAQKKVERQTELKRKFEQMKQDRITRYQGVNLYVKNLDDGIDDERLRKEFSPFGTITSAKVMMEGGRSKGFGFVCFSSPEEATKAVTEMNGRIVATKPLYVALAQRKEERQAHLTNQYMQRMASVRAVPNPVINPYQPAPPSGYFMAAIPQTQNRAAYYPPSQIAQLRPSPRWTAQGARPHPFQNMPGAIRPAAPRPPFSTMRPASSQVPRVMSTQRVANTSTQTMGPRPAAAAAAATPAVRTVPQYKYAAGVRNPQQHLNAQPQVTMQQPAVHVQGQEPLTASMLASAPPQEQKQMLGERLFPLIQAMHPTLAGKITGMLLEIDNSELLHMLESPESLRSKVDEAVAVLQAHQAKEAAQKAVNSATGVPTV
PABP polyA inh: blocks human PABP binding to poly(A) RNA. fluorescence polarization. calls only at 35 µM. 290,000 tested, 1% active;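 further: calls also rest on retests at 20 µM and on dose response follow-up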
IMP-1 inh: blocks Pseudomonas aeruginosa IMP-1 metallo-beta-lactamase; inhibition, % at 5.6 µM; purified IMP-1, nitrocefin hydrolysis, epi-absorbance fluorescence; AID 1556; 290,000 tested, 0.45% active;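 active means inhibition above the mean plus 3 SD of all compounds in the same screening run, cut at about 4.5% in these data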
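System: Purified IMP-1 | Read-out basis: Percent enzyme inhibition | Controls: IMP-1 with DMSO as 0%, enzyme-free DMSO as 100% | Replicates: One well per compound | Doses: 5.6 µM nominal single concentration | Detection: Epi-absorbance fluorescence, 480 nm excitation, 530 nm emission | Incubation: 25 °C, 15 min preincubation, 25 min reaction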
eIF4H FP inh: inhibitors of RNA binding by human eIF4H; Q15056; eIF4H fluorescence polarization binding assay; inhibition, % at 35 µM; 290,000 tested, 0.94% active;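 further: calls also rest on retests at 20 µM and on dose response follow-up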
Large screens that a line does not name were inactive; ! = a repeat was not active. Unless noted, how the calls were made is not given here.

COc1cccc2c1cc1c(=O)n(CC(=O)NCCCN3CCN(C)CC3)nc(C)n12	VIM-2 inh 10
CC12CCC(C(=NO)C1=O)C2(C)C (stereo unspecified)	none (no result: VIM-2 inh, PABP polyA inh, IMP-1 inh, eIF4H FP inh)
O=C(CSc1nnc(COc2ccccc2)n1Cc1ccco1)NCc1ccco1	PABP polyA inh active, eIF4H FP inh 50
CCOC(=O)c1c(OCC)[nH]c2c1cc(O)c1ccccc12	PABP polyA inh active, eIF4H FP inh 72
CC1CCCCC1NC(=O)CN1C(=O)c2cccc(N)c2C1=O (stereo unspecified)	MLLE-PAM2 inh 49.8, PABP polyA inh active, eIF4H FP inh 105.7
Cc1cc(OCC(=O)NCc2ccccn2)c2c(C)c(C)c(=O)oc2c1	VIM-2 inh 9.0
CC(C)=NOc1nc(N(C)C)nc(N(C)C)n1	none
Cc1ccc(S(=O)(=O)NC2=C(N3CCN(c4ccccc4F)CC3)C(=O)c3ccccc3C2=O)cc1	MLLE-PAM2 inh 38!
CC1CC(C)(C)OC(C[N+]2(C)CCCCC2)O1 (stereo unspecified)	PABP polyA inh active, eIF4H FP inh 0.6
COc1cccc(Nc2ccccc2C(=O)O)c1	none
COc1cccc2c1Oc1cc([N+](=O)[O-])cc(N(C)C(C)=O)c1C=C2	none
FC(F)(F)c1cccc(NC(=S)Nc2cccc(NC(=S)Nc3cccc(C(F)(F)F)c3)n2)c1	MLLE-PAM2 inh 47
CCOC(=O)c1cc(-c2ccc(/C=C3/C(=O)NC(=O)C(C#N)=C3C)o2)ccc1Cl	PABP polyA inh active, eIF4H FP inh inconclusive
c1ccc(-c2nn3c(Cn4nnc5ccccc54)nnc3s2)cc1	none
COc1ccc(NC(=O)CNCc2cccs2)c(OC)c1	none (no result: VIM-2 inh, PABP polyA inh, IMP-1 inh, eIF4H FP inh)
COc1ccc(NC(=S)Nc2ccccc2)cn1	eIF4H FP inh inconclusive
Cc1nc2ccccc2c(=O)n1/N=C/c1ccc(O)c(O)c1O	PABP polyA inh active, eIF4H FP inh 90
O=c1[nH]c(SCc2nc3ccccc3c(=O)n2-c2ccccc2)nc2ccccc12	none
Cc1ccc(CN(CC(=O)NC2CCCC2)C(=O)CSc2nnc(COc3ccccc3)o2)cc1	MLLE-PAM2 inh 41
COc1ccc2c(c1)C(=O)Cc1ccccc1O2	none (no result: VIM-2 inh, PABP polyA inh, IMP-1 inh, eIF4H FP inh)
Cc1ccc2c(Cl)cc(Cl)c(OCC(=O)NCc3ccco3)c2n1	PABP polyA inh active, eIF4H FP inh 98 (no result: MLLE-PAM2 inh)
C[C@@]12CCC[C@@](C)(C(=O)O)C1CC[C@@]13C[C@@H](NCc4ccccc4)[C@@](C)(CCC12)C3 (stereo partly specified)	none (no result: VIM-2 inh, PABP polyA inh, IMP-1 inh, eIF4H FP inh)
CCCCn1c(N)c(Sc2ccccc2)c(=O)[nH]c1=O	IMP-1 inh 5.0
Cc1cc(=O)n(-c2ccc(C(=O)O)cc2)[nH]1	PABP polyA inh active, eIF4H FP inh 65
O=[N+]([O-])c1cccc(S(=O)(=O)Nc2nc3ccccc3nc2Nc2cccc(S(=O)(=O)N3CCCCC3)c2)c1	none
Cc1ccc(COC(=O)Cc2coc3cc(O)ccc23)cc1	none
COc1ccc(NC(=O)C2CCC(C)(C(=O)O)C2(C)C)cc1 (stereo unspecified)	none
CCCCNC(=O)CC1S/C(=N/N=C/c2ccc(OC)cc2)NC1=O (stereo unspecified)	eIF4H FP inh 10
CCN1CCc2c(sc3c2c(NCc2ccco2)nc2nnnn23)C1	PABP polyA inh active, eIF4H FP inh 57
Cc1ccc(S(=O)(=O)N2CCCN(C)c3nc4ccccc4nc32)cc1	none (no result: VIM-2 inh, PABP polyA inh, IMP-1 inh, eIF4H FP inh)
Cc1c(OCC(=O)NCC(O)c2ccccc2)ccc2c3c(c(=O)oc12)CCCC3 (stereo unspecified)	VIM-2 inh 9.3
Oc1ccccc1N1CCN(CC(O)COC2CCCc3ccccc32)CC1 (stereo unspecified)	none
CS(=O)(=O)N1CCN(C2C3CC4CC(C3)CC2C4)CC1 (stereo unspecified)	none
Cn1c(=O)c(N)c2c3c(c(Br)ccc31)C(=O)c1ccccc1-2	VIM-2 inh 8.4, PABP polyA inh inconclusive, eIF4H FP inh inconclusive
NS(=O)(=O)c1cccc(C(=O)NC2CCSc3ccccc32)c1 (stereo unspecified)	none
COC(=O)c1ccc(CSc2nc3scc(-c4cccs4)c3c(=O)[nH]2)o1	PABP polyA inh active, eIF4H FP inh 54
Cc1ccc(S(=O)(=O)CCSc2nc(C)cc(C(F)(F)F)c2C#N)cc1	PABP polyA inh active, eIF4H FP inh 83
COC(=O)C1=C(Nc2ccccc2NC(=O)c2ccccc2C(=O)O)CSC1	none
